# An excerpt weighted towards active compounds, which were near 1.7% of everything screened.
# SUMO1 PPI mod – modulators of SUMO1 protein-protein interactions, primary screen, biochemical, uHTS. Small ubiquitin-related modifier 1 (Homo sapiens), P63165. SUMO1 binding to a labelled peptide, TR-FRET, 1 h. inhibition, % at 20 µM. actives 0.33% (n = 360,000); in the data active means inhibition above about 37%
# Target sequence (P63165 whole entry, looked up): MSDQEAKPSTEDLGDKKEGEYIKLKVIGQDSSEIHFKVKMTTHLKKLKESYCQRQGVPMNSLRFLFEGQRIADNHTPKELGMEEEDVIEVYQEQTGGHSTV
# STEP inh – STEP phosphatase inhibitors, primary screen, biochemical, fluorescence intensity, uHTS | Tyrosine-protein phosphatase non-receptor type 5 (Homo sapiens), P54829 | recombinant STEP, OMFP fluorogenic substrate | inhibition, % at 20 µM | actives 0.25% (n = 360,000) | AID 588621, 2011;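 active means inhibition at 20 µM, scaled per plate between control wells, above about 37%, limit read from the data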;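 further: 0% = DMSO with enzyme and substrate and 100% = substrate only without enzyme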
#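 System: isolated STEP enzyme; schedule: 20 min enzyme reaction at room temperature, protected from light; medium: Bis-Tris buffer pH 6.0, 2.5 mM DTT, 0.005% Tween 20; signal: fluorescence, 480/540 nm; dosing: single compound dose of 20 µM, 1% DMSO final; also added: OMFP substrate, 25 µM final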
# DSG3 Ab inh – inhibitors of pemphigus antibody binding to DSG3, primary screen, biochemical, bead-based, flow cytometry, scFv-GFP; Desmoglein-3 (Homo sapiens), P32926; DSG3-coupled beads, scFv-anti-DSG3-GFP binding; active compounds read low; binding (percent of control), % at 10 µM; actives 0.48% (n = 310,000);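 active means binding more than 3 SD below its plate's average and above zero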;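 further: hits lower antibody fragment binding to DSG3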
# Scp1 inh – Scp-1 phosphatase inhibitors, primary screen, biochemical, colorimetric, uHTS; Carboxy-terminal domain RNA polymerase II polypeptide A small phosphatase 1 (Homo …; Recombinant Scp1, phosphopeptide, malachite green phosphate absorbance; inhibition, % at 20 µM; actives 0.88% (n = 340,000);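 active means inhibition above about 50% at 20 µM, limit read from the data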;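 further: plate controls were DMSO wells with enzyme for no effect and wells lacking enzyme for full effect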
# Target sequence (Q9GZU7 76-261 limits assumed): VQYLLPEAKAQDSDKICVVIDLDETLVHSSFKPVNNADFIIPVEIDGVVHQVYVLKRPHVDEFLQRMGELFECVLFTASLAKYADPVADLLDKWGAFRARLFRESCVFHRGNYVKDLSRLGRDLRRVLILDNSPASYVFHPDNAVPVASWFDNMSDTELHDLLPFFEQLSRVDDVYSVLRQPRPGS
#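 Test system: SCP-1 phosphatase catalytic domain, residues 76-261; measured by: colorimetric phosphate reagent with accelerator and stabiliser, absorbance at 630 nm; timing: enzyme reaction 45 min at room temperature, colour 5 min, stabilisation 30 min; also added: Phosphorylated 17-residue peptide substrate; compound dosing: one concentration, 20 µM, with 1.0% DMSO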
# LMPTP block – LMPTP phosphatase inhibitors, primary screen, biochemical, fluorescence intensity, uHTS. actives 0.22% (n = 360,000). Low molecular weight phosphotyrosine protein phosphatase (Homo sapiens), P24666. recombinant LMPTP-A, OMFP fluorogenic substrate. inhibition, % at 20 µM;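 active means compounds that cut the enzyme signal by at least half of the control window in the single-dose screen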;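 further: plate controls were DMSO wells with enzyme plus substrate for no effect and substrate without enzyme for full effect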
# Target sequence (P24666 whole entry, looked up): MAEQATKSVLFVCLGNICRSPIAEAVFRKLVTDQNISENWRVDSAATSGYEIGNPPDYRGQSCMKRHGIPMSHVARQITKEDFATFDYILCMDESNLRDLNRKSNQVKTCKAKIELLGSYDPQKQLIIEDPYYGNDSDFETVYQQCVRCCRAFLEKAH
#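 Buffer or medium: Bis-Tris pH 6.0, DTT, detergent; Assay system: LMPTP-A enzyme; Quantity: 0.625 nM enzyme; Detection: endpoint fluorescence intensity; Times: 50 min dark incubation at room temperature; Controls: substrate-only low control, DMSO enzyme-plus-substrate high control; Doses: single 20 µM dose; Read-out: percent inhibition versus substrate-only and uninhibited controls; Reagent: 400 µM OMFP.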
# Scp1 confirm – Scp-1 phosphatase inhibitors, retest, confirmation, biochemical, colorimetric, single concentration; shares compounds with Scp1 inh; recombinant SCP-1 catalytic domain, phosphate release, malachite green absorbance; inhibition, % at 20 µM; actives 61% (n = 2,500);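 further: plate controls were DMSO with enzyme for no effect and buffer wells lacking enzyme for full effect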
# MG interference – colorimetric readout interference by compounds, confirmation, artefact control for Scp-1 inhibitor project, biochemical, single concentration; shares compounds with Scp1 inh; Colorimetric interference counterscreen, malachite green absorbance 630 nm; apparent inhibition (interference), % at 20 µM; 2,500 tested, under 10 active;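 further: compounds added after enzyme reaction finished so only phosphate colour detection is probed; plate controls were DMSO wells with completed Scp-1 reaction for no effect and substrate wells lacking enzyme for full effect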
# Scp-1 Tm shift – Scp-1 binding by thermal shift, confirmation, orthogonal assay for Scp-1 inhibitor project, biophysical, differential scanning fluorimetry; shares compounds with Scp1 inh; Recombinant SCP1, Sypro Orange thermal shift Tm; thermal shift relative to vanadate control, % at 40 µM; actives 25% (n = 1,500); AID 540329, 2011;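 active means substances whose mean melting-temperature shift, as a percentage of the reference inhibitor's shift, reaches about 5.3%, limit read from the data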;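 further: 0% = Tm of DMSO wells and 100% = Tm with sodium orthovanadate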
# An asterisk follows results filed as active; . = no result shown.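 How the source made its calls, unless noted: active means inhibition of at least 30% at 20 µM; inactive means the rest.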
SMILES,SUMO1 PPI mod,STEP inh,DSG3 Ab inh,Scp1 inh,LMPTP block,Scp1 confirm,MG interference,Scp-1 Tm shift
COC(=O)CNC(=O)c1c(-c2c(Cl)cccc2Cl)noc1C,1.6,-5.8,101.0,54.7*,-0.2,-10.2,-12.3,.
COc1ccc(-c2sc3ccccc3c2-c2ccc(OCCN(C)C)cc2)cc1,-172.7,8.3,105.4,4.1,-1.0,.,.,.
CCCCN(C(=O)c1c(CC)noc1C)c1c(N)n(CCC)c(=O)[nH]c1=O,4.8,-1.6,102.5,-4.0,-1.4,.,.,.
COc1cc(C(=O)N/C(=C\c2cn(C)c3ccccc23)C(=O)NCCCN2CCOCC2)cc(OC)c1OC,-2.7,-1.6,95.7,3.4,-3.7,.,.,.
CCCCN(CCCC)S(=O)(=O)c1ccc(NC(=O)Cc2cccs2)cc1,-2.0,1.6,92.8,53.6*,5.3,57.9*,-17.2,7.6*
C#Cc1ccc([C@@H]2C=C(C(=O)O)O[C@H](OCC)[C@H]2CCCO)cc1,30.5,11.9,101.6,52.6*,-1.2,47.2*,-17.2,-13.0
COCc1nnc(NS(=O)(=O)c2ccc(Br)cc2)s1,3.8,-1.4,.,0.5,-0.3,.,.,.
CN(C)S(=O)(=O)c1ccc(C(=O)NCC[N+]2(C)CCCCCC2)o1,4.1,-3.6,133.7,67.6*,-3.2,-20.6,-19.2,.
C[C@H](CO)N1C[C@H](C)[C@@H](CN(C)C(=O)NC2CCCCC2)Oc2ccc(NS(=O)(=O)c3cccs3)cc2C1=O,2.3,0.3,105.2,56.2*,-1.6,2.4,-18.9,.
C[C@H](CO)N1C[C@H](C)[C@@H](CN(C)C(=O)Nc2cccc(F)c2)Oc2ncc(Br)cc2C1=O,0.3,0.7,105.6,.,-0.8,.,.,.
CN(/N=C/c1cccnc1)c1cnn(-c2ccc(F)c(Cl)c2)c(=O)c1Cl,-4.1,1.0,97.0,75.0*,-0.2,39.1*,-8.5,-19.7
Cc1ccc(-n2nnc3c(=O)n(CC(=O)NCc4ccccc4)cnc32)cc1,24.1,33.0,175.3,92.9*,28.2,86.2*,-1.6,-9.8
CCOc1c(Br)cc(C(=O)NCCCn2ccnc2)cc1OC,-0.5,-2.0,101.5,-4.0,-1.7,.,.,.
COc1ccc(NC(=O)CSc2n[nH]c(=O)n2C2CC2)cc1Cl,-0.9,1.0,105.3,3.7,1.4,.,.,.
CCc1ccc(/C(C)=N/NC(=O)CNC(=O)/C=C/c2ccco2)cc1,108.4*,23.8,64.2*,93.7*,9.3,64.8*,-11.7,-14.1
COc1cccc(C(=O)OCC(=O)N2CCc3ccccc3C2)c1OC,-4.3,-1.7,.,-2.7,-0.9,.,.,.
Clc1ccc(OCc2nn3c(-c4ccco4)nnc3s2)c(Cl)c1,0.3,4.4,98.6,81.3*,31.5,70.1*,-10.9,1.6
COc1cccc(NC(=O)CN(C)C(=O)CSc2ncnc3sc(C)c(C)c23)c1,10.3,2.3,101.1,-0.1,1.4,.,.,.
Cc1ccc(C(=O)CNc2ccc(C)c(Cl)c2)cc1,0.8,-1.0,-6.7*,1.3,-0.2,.,.,.
